Measurements as given in ChEMBL document CHEMBL3421533, “The Discovery of Orally Bioavailable Tyrosine Threonine Kinase (TTK) Inhibitors: 3-(4-(heterocyclyl)phenyl)-1H-indazole-5-carboxamides as Anticancer Agents” (J Med Chem, 2015).

Assays:
[1] = Cytotoxicity against human HCT116 cells after 5 days by sulforhodamine B assay; assay type: functional, HCT-116
Procedure, shortened: (§1)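 Cancer lines were seeded at 800–6000 cells per well according to growth rate, 24 h before compound overlay. After culture, cells were fixed in situ and stained with sulforhodamine B. GI50 values were derived by curve fitting.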

[2] = Cytotoxicity against human OVCAR3 cells after 5 days by sulforhodamine B assay; assay type: functional, OVCAR-3
Aurora kinase A = target: T1, Aurora kinase A (Homo sapiens, UniProt O14965); assay: Inhibition of recombinant AURKA (unknown origin) preincubated for 15 mins prior to ATP addition by FRET-based homogenous assay
T1 sequence (O14965 whole entry): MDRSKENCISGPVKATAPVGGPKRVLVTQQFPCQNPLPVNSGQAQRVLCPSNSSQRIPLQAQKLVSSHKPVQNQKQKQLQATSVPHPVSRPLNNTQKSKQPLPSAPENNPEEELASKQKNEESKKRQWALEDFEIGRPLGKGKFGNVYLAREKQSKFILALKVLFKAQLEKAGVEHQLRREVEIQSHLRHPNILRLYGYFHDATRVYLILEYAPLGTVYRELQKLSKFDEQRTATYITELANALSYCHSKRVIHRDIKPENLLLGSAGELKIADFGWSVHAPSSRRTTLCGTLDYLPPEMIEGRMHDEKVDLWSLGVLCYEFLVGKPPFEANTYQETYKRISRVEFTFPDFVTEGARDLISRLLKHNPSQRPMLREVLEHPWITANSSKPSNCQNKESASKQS

Cytochrome P450 3A4 = Cytochrome P450 3A4 (Homo sapiens, UniProt P08684); assay: Inhibition of human CYP3A4 using BFC as substrate preincubated for 10 mins followed by enzyme/substrate addition measured after 30 mins by fluorescence assay; assay type: ADME
[3] = AUCinfinity in athymic CD1 nude mouse at 10 mg/kg, po by LC-MS/MS analysis; assay type: ADME, organism-based, Plasma; set-up: time infinity, dose 10 mg/kg, route oral; conditions: athymic CD1 nude, plasma
[4] = Half life in Sprague-Dawley rat at 1 mg/kg, iv by LC-MS/MS analysis; assay type: ADME, organism-based; set-up: dose 1 mg/kg, route intravenous; conditions: in vivo
[5] = Oral bioavailability in Sprague-Dawley rat at 5 mg/kg by LC-MS/MS analysis; assay type: ADME, organism-based; conditions: in vivo
MDA-MB-468 = assay: Antitumor activity against human MDA-MB-468 cells xenografted in CB-17 SCID mouse assessed as tumor growth inhibition at 30 mg/kg, po qd administered for 21 days measured 3 times per week during compound dosing relative to vehicle-treated control; assay type: functional; conditions: MDA-MB-468, 504 h, read-out: TGI
Procedure, shortened: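 Groups (n = 5) were randomized at a mean tumor volume of 80–120 mm³. Oral daily dosing for 21 days in 10% NMP/40% PEG400/50% DI water, top dose 30 mg/kg. Tumors were measured three times weekly, volume x²y/2, and TGI was computed against vehicle.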

SW48 = assay: Antitumor activity against human SW48 cells xenografted in CD-1 nude mouse assessed as tumor growth inhibition at 30 mg/kg, po qd administered for 21 days measured 3 times per week during compound dosing relative to vehicle-treated control; assay type: functional; conditions: SW48, 504 h, read-out: TGI
Procedure, shortened: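 Randomization into groups (n = 7) at 80–120 mm³ mean tumor volume. Compound was given orally once daily for 21 days in 10% NMP/40% PEG400/50% DI water, top dose 30 mg/kg. Tumor volume (x²y/2) was taken three times weekly, and TGI was calculated against vehicle.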

[6] = target: Mast/stem cell growth factor receptor Kit (Homo sapiens, UniProt P10721); assay: Inhibition of human cKit by millipore radiometric assay
Procedure, shortened: (§2)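 Radiometric profiling against a 278-kinase panel was done with ATP at Km. Half-maximal inhibitory concentrations were then determined for the kinases most inhibited.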

[7] = target: Proto-oncogene tyrosine-protein kinase receptor Ret (Homo sapiens, UniProt P07949, V804L); assay: Inhibition of human Ret V804L mutant by millipore radiometric assay; procedure, shortened: as §2
[8] = target: Mitogen-activated protein kinase 1 (Homo sapiens, UniProt P28482); assay: Inhibition of human MAPK1 by millipore radiometric assay; procedure, shortened: as §2
[9] = target: Serine/threonine-protein kinase PLK4 (Homo sapiens, UniProt O00444); assay: Inhibition of PLK4 (unknown origin) by indirect ELISA detection system
[10] = target: T2, Dual specificity protein kinase TTK (Homo sapiens, UniProt P33981); assay: Inhibition of TTK (unknown origin) transfected in human HCT116 cells after 4 hrs by near infrared imager analysis; assay type: cell-based, HCT-116
T2 sequence (P33981 whole entry): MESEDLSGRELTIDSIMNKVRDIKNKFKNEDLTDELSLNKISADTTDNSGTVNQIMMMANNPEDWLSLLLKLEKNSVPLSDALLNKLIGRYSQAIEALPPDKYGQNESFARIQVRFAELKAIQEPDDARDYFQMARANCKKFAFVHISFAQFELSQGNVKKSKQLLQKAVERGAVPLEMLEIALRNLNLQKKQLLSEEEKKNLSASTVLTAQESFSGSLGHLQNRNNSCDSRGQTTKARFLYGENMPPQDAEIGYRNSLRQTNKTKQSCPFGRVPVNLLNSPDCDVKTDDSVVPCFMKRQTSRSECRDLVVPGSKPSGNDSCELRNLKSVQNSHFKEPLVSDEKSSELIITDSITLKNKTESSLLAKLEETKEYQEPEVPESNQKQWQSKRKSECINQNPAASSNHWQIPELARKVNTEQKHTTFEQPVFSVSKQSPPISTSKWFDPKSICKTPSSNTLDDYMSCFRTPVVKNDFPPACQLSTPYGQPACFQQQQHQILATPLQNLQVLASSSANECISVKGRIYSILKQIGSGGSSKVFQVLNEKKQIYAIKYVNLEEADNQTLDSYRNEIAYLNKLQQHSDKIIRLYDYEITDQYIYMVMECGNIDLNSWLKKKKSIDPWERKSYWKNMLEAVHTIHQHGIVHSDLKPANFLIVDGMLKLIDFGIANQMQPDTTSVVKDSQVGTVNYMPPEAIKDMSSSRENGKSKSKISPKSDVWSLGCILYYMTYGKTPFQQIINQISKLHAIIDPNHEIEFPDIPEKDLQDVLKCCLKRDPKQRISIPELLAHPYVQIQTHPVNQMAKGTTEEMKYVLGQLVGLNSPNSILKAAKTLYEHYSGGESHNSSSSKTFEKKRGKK
Procedure, shortened: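 HCT116 cells transfected with wild-type TTK were arrested with nocodazole (200 ng/mL, 17 h). They were pretreated with MG132 (15 μM, 30 min), then exposed to compound or DMSO for 4 h. Blots were probed for phospho-TTK (Thr12/Ser15), phospho-Aurora A (Thr288)/B (Thr232), TTK and GAPDH. Bands were quantified by near-infrared imaging, and EC50 was fitted.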

[11] = Cytotoxicity against human SKOV3 cells after 5 days by sulforhodamine B assay; assay type: functional; conditions: SK-OV-3, 120 h; procedure, shortened: as §1
[12] = Cytotoxicity against human PC3 cells after 5 days by sulforhodamine B assay; assay type: functional; conditions: PC-3, 120 h; procedure, shortened: as §1
SK-MEL-28 = assay: Cytotoxicity against human SK-MEL-28 cells after 5 days by sulforhodamine B assay; assay type: functional; conditions: SK-MEL-28, 120 h; procedure, shortened: as §1
[13] = Half life in dog liver microsomes at 1 uM by LC-MS analysis; assay type: ADME, Canis lupus familiaris
[14] = Half life in human liver microsomes at 1 uM by LC-MS analysis; assay type: ADME
[15] = Plasma protein binding in human; assay type: ADME, cell-free; conditions: read-out: PPB (converted)

Sequence of Mitogen-activated protein kinase 1 (P28482 whole entry): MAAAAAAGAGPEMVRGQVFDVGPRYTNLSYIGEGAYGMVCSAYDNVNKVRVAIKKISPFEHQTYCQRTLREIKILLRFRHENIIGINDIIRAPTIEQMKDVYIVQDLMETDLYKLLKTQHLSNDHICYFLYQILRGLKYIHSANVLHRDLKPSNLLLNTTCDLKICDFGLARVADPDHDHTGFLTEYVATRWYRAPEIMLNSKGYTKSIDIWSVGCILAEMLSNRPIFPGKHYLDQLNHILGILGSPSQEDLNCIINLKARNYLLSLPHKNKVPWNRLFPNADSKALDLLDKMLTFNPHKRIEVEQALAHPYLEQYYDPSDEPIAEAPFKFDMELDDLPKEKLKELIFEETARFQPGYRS
Sequence of Proto-oncogene tyrosine-protein kinase receptor Ret (P07949 29-1114 V804L limits assumed): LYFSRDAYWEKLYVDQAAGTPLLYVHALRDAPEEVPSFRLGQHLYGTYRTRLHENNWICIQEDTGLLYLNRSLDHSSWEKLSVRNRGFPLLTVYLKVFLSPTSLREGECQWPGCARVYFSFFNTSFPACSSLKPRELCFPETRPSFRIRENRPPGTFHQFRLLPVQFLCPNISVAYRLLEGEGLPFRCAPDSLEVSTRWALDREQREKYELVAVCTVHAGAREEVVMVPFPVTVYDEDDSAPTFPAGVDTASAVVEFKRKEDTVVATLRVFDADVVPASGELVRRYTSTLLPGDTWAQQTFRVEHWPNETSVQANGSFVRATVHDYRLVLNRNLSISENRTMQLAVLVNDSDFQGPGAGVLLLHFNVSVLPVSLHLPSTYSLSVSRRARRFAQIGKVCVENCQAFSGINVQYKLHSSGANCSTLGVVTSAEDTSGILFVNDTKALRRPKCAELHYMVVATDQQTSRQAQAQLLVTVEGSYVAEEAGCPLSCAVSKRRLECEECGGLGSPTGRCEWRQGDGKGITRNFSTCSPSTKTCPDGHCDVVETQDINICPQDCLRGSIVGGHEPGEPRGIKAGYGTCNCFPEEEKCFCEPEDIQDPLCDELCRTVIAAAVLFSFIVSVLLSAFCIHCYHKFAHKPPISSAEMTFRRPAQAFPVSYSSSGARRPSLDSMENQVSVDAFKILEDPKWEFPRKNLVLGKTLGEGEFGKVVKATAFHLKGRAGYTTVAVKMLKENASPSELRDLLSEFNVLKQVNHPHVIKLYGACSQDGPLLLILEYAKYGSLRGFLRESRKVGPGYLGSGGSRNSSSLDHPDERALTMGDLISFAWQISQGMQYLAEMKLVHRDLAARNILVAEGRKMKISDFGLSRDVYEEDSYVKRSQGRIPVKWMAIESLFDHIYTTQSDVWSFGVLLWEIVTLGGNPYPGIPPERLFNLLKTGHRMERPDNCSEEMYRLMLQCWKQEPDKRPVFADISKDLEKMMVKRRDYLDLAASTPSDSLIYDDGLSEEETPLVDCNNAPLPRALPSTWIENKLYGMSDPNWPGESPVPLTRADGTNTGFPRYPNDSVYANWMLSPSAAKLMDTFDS
Sequence of Cytochrome P450 3A4 (P08684 whole entry): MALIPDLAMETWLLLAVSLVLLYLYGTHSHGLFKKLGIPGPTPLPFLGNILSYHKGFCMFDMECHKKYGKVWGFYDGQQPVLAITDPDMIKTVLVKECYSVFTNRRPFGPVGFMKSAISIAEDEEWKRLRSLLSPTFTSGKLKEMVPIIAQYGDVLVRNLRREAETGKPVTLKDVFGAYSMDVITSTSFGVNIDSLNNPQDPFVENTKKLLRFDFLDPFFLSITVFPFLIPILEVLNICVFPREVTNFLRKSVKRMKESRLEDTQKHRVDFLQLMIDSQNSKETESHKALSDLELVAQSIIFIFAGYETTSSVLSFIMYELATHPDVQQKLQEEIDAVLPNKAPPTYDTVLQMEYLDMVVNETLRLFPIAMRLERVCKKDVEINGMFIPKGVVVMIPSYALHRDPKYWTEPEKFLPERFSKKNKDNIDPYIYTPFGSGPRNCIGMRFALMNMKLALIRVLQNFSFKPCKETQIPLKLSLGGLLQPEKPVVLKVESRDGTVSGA
Sequence of Mast/stem cell growth factor receptor Kit (P10721 whole entry): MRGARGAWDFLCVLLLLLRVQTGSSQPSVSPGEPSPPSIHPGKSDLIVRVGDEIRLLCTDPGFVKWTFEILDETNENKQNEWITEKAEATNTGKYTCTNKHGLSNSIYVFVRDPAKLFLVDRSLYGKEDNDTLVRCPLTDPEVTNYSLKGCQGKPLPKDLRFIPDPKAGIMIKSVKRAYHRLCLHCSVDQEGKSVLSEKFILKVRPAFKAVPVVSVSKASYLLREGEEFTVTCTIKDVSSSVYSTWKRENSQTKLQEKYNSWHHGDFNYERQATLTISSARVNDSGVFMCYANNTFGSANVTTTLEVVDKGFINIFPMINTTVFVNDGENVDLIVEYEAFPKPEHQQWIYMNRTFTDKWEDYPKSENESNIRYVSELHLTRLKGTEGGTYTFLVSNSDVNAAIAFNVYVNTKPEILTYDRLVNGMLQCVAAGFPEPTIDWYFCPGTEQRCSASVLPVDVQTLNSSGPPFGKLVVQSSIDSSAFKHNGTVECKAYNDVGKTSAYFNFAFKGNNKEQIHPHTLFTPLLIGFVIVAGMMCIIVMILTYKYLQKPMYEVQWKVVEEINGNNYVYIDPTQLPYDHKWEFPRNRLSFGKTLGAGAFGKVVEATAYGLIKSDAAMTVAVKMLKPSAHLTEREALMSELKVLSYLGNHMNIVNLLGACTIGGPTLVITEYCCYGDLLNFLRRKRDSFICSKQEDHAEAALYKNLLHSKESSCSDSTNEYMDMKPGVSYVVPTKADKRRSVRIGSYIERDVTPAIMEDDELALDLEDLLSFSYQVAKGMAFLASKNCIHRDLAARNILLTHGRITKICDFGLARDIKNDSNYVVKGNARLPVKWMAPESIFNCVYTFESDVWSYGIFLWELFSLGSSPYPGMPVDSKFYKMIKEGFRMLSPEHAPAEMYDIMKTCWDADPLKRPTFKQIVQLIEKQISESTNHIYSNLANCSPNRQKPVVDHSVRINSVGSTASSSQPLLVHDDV
Sequence of Serine/threonine-protein kinase PLK4 (O00444 whole entry): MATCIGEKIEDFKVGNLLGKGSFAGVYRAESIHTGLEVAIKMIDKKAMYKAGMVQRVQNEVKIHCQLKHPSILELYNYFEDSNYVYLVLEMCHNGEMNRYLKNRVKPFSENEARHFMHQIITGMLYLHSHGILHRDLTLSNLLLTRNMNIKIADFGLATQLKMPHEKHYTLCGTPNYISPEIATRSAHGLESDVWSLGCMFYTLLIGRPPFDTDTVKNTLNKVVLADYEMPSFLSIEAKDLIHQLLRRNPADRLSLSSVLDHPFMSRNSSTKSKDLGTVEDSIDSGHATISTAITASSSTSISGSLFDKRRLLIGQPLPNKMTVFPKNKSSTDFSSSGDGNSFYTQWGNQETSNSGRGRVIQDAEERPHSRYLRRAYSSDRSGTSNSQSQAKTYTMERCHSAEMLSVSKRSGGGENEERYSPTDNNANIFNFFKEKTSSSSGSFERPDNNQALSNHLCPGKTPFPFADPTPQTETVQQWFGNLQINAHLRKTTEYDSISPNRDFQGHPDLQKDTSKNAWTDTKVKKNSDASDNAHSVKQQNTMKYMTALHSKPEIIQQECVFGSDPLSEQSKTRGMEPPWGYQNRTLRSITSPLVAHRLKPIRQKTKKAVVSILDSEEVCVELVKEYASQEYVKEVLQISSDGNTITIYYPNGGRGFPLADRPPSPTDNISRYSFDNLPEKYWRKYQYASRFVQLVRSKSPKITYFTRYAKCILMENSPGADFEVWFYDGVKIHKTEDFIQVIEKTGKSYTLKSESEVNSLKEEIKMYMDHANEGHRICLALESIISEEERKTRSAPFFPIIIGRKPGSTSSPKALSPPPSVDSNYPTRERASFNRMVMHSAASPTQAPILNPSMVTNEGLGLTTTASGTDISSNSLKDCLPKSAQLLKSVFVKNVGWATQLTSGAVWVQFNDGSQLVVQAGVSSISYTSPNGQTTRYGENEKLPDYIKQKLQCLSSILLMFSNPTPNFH

O=C(N[C@@H](c1ccccn1)C1CC1)c1ccc2[nH]nc(-c3ccc(N4[C@H]5CC[C@H]4CC(O)C5)cc3)c2c1 (stereo in doubt; 75)
GI50 [1]: 0.017 µM
GI50 [2]: 0.08 µM
IC50 (Aurora kinase A): 1.3 µM
IC50 (Cytochrome P450 3A4): 1.3 µM
AUC(0-inf) [3]: 3 µg·h/mL
half-life [4]: 46.8 min
bioavailability [5]: 44%
inhibition in vivo at 30 mg/kg (MDA-MB-468): 98%
inhibition in vivo at 30 mg/kg (SW48): 66%
IC50 [6]: > 30 µM
IC50 [7]: 0.25 µM
IC50 [8]: 0.32 µM
IC50 [9]: 0.13 µM
EC50 [10]: 0.014 µM
GI50 [11]: 0.017 µM
GI50 [12]: 0.06 µM
GI50 (SK-MEL-28): 0.21 µM
half-life at 1 µM [13]: > 60 min
half-life at 1 µM [14]: > 60 min
fraction unbound [15]: 0.022
